Rows were chosen to be rich in hits. Some 3% of all compounds tested hit in one or more screens of this group.
TRPC6 inh – inhibitors of mouse TRPC6 channel; B-score at 10 µM; actives 1.1% (n = 310,000); Q61143; AID 2553; HEK293-TRPC6, membrane potential dye, ACh-evoked depolarization; stronger effect = lower value;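 active = B-score under library mean minus 3 SD, initial fluorescence not abnormally high, positive integrated signal ratio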;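 note: B-score derived from integrated fluorescence ratio over the kinetic read; more negative B-score means stronger inhibition of depolarization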
Target sequence (Q61143 whole entry, looked up): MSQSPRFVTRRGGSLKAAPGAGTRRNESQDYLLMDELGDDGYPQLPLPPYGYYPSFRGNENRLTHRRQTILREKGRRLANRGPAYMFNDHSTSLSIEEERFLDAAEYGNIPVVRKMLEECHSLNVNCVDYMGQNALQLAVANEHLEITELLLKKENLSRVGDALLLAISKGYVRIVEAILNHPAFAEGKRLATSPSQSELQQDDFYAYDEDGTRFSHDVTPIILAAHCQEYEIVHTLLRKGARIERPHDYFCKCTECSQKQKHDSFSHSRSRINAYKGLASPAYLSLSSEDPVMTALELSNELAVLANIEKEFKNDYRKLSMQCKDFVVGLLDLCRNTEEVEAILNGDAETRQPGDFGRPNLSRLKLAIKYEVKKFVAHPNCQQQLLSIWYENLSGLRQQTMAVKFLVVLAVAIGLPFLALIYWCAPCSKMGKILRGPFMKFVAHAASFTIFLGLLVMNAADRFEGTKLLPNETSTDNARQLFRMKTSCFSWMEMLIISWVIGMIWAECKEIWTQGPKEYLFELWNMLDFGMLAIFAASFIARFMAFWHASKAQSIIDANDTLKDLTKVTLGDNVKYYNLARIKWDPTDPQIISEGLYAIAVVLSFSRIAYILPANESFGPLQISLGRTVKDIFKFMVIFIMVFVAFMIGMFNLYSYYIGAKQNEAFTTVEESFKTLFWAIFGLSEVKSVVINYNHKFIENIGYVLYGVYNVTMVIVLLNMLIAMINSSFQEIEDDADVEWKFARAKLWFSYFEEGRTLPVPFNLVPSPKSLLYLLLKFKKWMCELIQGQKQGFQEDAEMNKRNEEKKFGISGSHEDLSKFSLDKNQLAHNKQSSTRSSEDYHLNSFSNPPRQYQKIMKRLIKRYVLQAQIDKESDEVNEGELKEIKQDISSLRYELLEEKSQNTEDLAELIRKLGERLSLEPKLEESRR
TRPC4 inh – inhibitors of mouse TRPC4 channel; Q9QUQ5; HEK293 TRPC4beta/mu-opioid, DAMGO-evoked Fluo4 calcium flux; stronger effect = lower value; B-score at 10 µM; actives 0.39% (n = 300,000); AID 2247;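 active = B-score over 3 SD under the library average, no early fluorescence shift, positive overall ratio signal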
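material = TRPC4beta/mu-opioid receptor HEK293 cell line | probe or stimulus = sequential submaximal and maximal DAMGO stimulation | compound dosing = one concentration per compound | measured by = Fluo4 Ca2+ flux fluorescence | evaluation = integrated fluorescence ratio relative to baseline, converted to per-well B score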
TRPC6 activator – activates the mouse TRPC6 cation channel; Q61143; HEK293-TRPC6 membrane potential dye fluorescence; stronger effect = higher value; B-score at 10 µM; actives 0.13% (n = 310,000);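 active = B-score of the integrated fluorescence ratio above library mean plus 3 SD, and starting fluorescence ratio within library mean plus 5 SD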;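 note: higher score means more depolarization so channel activation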
TRPC4 potent – allosterically enhances the mouse TRPC4 cation channel; B-score at 10 µM; AID 2227; HEK293 TRPC4beta/mu-opioid, DAMGO EC20, Fluo-4 Ca2+ flux; stronger effect = higher value; Q9QUQ5; actives 0.42% (n = 310,000);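 active = B-score of calcium response area above 5 SD of library B-scores, with initial fluorescence ratio within 5 SD of library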;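 note: B-score of integrated fluorescence ratio over time as area under calcium response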
TRPC4 agonist – activators of mouse TRPC4 channel; actives 0.49% (n = 310,000); B-score at 10 µM; HEK293 TRPC4beta/mu-opioid, Fluo4 calcium fluorescence; stronger effect = higher value; Q9QUQ5; AID 2237;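 active = B-score above 5 SD of library B-scores, and initial fluorescence ratio not above library mean plus 5 SD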;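 note: positive B-score marks a calcium rise read as TRPC4 activation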
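Assay system: HEK293 cells stably co-expressing mouse TRPC4beta and mu-opioid receptor / Timing: Fluo4 dye loading 45 min at room temperature, 110 s recording / Signal: Fluo4 calcium-sensitive dye fluorescence, kinetic, 1 Hz baseline / Read-out: integrated baseline-normalised fluorescence ratio, converted to per-well B score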
Kir21 block – inhibitors of mouse Kir2.1 inward-rectifier potassium channel; AID 1672; HEK293-Kir2.1, FluxOR thallium flux fluorescence; stronger effect = lower value; B-score at 10 µM; P35561; actives 0.85% (n = 310,000);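 active = fluorescence ratio B-score at or below minus 3 SD of library scores, with starting-brightness B-score within 2 SD, cut at about -4.2 in these data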;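 note: channel flux triggered by added potassium and thallium sulfate stimulus; B-score of peak minus minimum fluorescence over baseline after thallium stimulus; more negative B-score means stronger Kir2.1 block with less thallium influx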
TRPC4 sel inh 2 – second check of whether TRPC6 inhibitors also affect mouse TRPC4. shares compounds with TRPC6 inh. HEK293 TRPC4/MOR, membrane potential dye fluorescence; channel activated by saturating DAMGO dose. inhibition, % at 10 µM. actives 42% (n = 920). AID 2776;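 active = compounds whose fluorescence signal differed from control wells by over 3 SD, either direction, in both duplicate plates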
TRPC4 spec – tests whether TRPC6 inhibitors also affect mouse TRPC4 | shares compounds with TRPC6 inh | HEK293 TRPC4/mu-opioid, membrane potential fluorescence | activity change, negative = inhibition, % at 10 µM | actives 61% (n = 920) | AID 2777;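 active = rise or fall in signal beyond 3 SD of buffer-only wells in both replicate plates, either sign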;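 note: integrated kinetic ratio of fluorescence range over baseline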
HEK293 MPD ctr 2-1 – second check of TRPC6 inhibitor effects in parental HEK293 cells; shares compounds with TRPC6 inh; parental HEK293 membrane potential dye fluorescence; maximal acetylcholine challenge after compound addition; signal change vs control, % at 10 µM; actives 31% (n = 920); AID 2779;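 active = membrane potential signal moving either way by over 3 SD of the maximum-effect control, in both duplicate plates, meaning non-specific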
HEK293 MPD ctr-1 – checks TRPC6 inhibitor effects in parental HEK293 cells. shares compounds with TRPC6 inh. parental HEK293 membrane potential dye fluorescence. membrane potential signal change, % at 10 µM. actives 60% (n = 920). AID 2780;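 active = membrane potential signal shifting up or down by more than 3 SD of buffer-only wells, on both duplicate plates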
HEK293 MPD ctr-2 – parental HEK293 nonspecific activity of TRPC6 modulators. AID 488924. membrane potential dye fluorescence. membrane potential signal change, % at 10 µM. actives 51% (n = 2,400). shares compounds with TRPC6 inh;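 active = membrane potential signal moves up or down beyond 5 SD from buffer-only wells, on both duplicate plates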
HEK293 MPD ctr 2-2 – parental HEK293 nonspecific activity of TRPC6 modulators, second screen. shares compounds with TRPC6 inh. membrane potential dye fluorescence; after compound, maximal acetylcholine stimulation. inhibition, % at 10 µM. actives 14% (n = 2,400);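 active = membrane potential signal drops by more than 5 SD from the mean control signal, in both duplicate plates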;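 note: plate controls were acetylcholine ECmax control wells for no effect and buffer only wells for full effect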
TRPC4 ctr mod – mouse TRPC4 off-target activity of TRPC6 modulators. shares compounds with TRPC6 inh. HEK293 TRPC4/mu-opioid, membrane potential fluorescence. percent change from control (negative = decrease, positive = increase), % at 10 µM. actives 69% (n = 2,400);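 active = membrane potential signal moved up or down beyond 5 SD of buffer control wells, in both duplicate plates, actives on both sides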;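 note: plate controls were assay buffer wells for no effect and DAMGO maximal-effect wells for full effect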
TRPC4/MOR inh 2 – mouse TRPC4 off-target activity of TRPC6 modulators, second screen; shares compounds with TRPC6 inh; HEK293 TRPC4/mu-opioid, membrane potential dye fluorescence; stimulated with maximal-effect DAMGO; inhibition, % at 10 µM; actives 55% (n = 2,400); AID 488928;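 active = drop in membrane potential signal beyond 5 SD of the control wells in both duplicate plates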;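 note: TRPC4 counter screen for TRPC6 hits run under conditions tuned for TRPC6 not TRPC4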
TRPC6 block conf – confirmation of mouse TRPC6 inhibitors | HEK293-TRPC6, membrane potential dye, ACh-evoked depolarization | shares compounds with TRPC6 inh | inhibition, % at 10 µM | AID 488960 | actives 43% (n = 3,300);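 active = fluorescence ratio falls more than 5 SD below the full-stimulation control mean, in both duplicate runs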;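 note: integrated fluorescence ratio of peak minus minimum over baseline after agonist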
TRPC6 act conf – confirmation of mouse TRPC6 activators. shares compounds with TRPC6 inh. HEK293-TRPC6 membrane potential dye fluorescence, FDSS. activation, % at 10 µM. actives 11% (n = 2,800);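 active = ratio signal rise beyond 5 SD above unstimulated control wells' mean, seen in both duplicate runs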;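 note: plate controls were buffer EC0 wells for no effect and acetylcholine ECmax response for full effect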
An asterisk follows results filed as active; i = inactive; x = no result given; + = active, no number.

SMILES	TRPC6 inh	TRPC4 inh	TRPC6 activator	TRPC4 potent	TRPC4 agonist	Kir21 block	HEK293 MPD ctr-2	HEK293 MPD ctr 2-2	TRPC4 ctr mod	TRPC4/MOR inh 2	TRPC6 block conf	TRPC6 act conf	others
CCNC(=O)CN(c1ccc(Oc2ccccc2)cc1)S(=O)(=O)c1ccccc1	i	i	i	i	i	-1.84	x	x	x	x	x	x
COc1cc(CNn2c(C)n[nH]c2=S)cc(Cl)c1OCc1ccc(F)cc1	i	i	i	i	i	0.4	x	x	x	x	x	x
S=c1[nH]nc(Cc2ccccc2)n1Cc1ccco1	-8.33*	i	i	i	i	0.59	x	x	x	x	64.8%*	i	TRPC4 sel inh 2=i;TRPC4 spec=i;HEK293 MPD ctr 2-1=13.5%*;HEK293 MPD ctr-1=i
COC(=O)c1ccccc1NC(=O)CN1CCCCCC1	i	i	i	i	i	1.1	x	x	x	x	x	x
CCOC(=O)N1CCN(S(=O)(=O)c2ccc(OCC)c3ccccc23)CC1	-7.84*	i	i	i	i	-0.91	x	x	x	x	i	i	TRPC4 sel inh 2=i;TRPC4 spec=i;HEK293 MPD ctr 2-1=i;HEK293 MPD ctr-1=i
COc1ccc(S(=O)(=O)N2CCOCC2)cc1Br	i	i	i	i	i	1.59	x	x	x	x	x	x
CCOc1cc(C(=O)OC(C)C(=O)Nc2ccc(NC(C)=O)cc2)ccc1OCC(=O)N1CCCCC1 (stereo not drawn)	i	i	i	i	i	-0.86	x	x	x	x	x	x
CC[n+]1c(/C=C(\C)SC)sc2ccccc21	-10.3*	i	i	i	i	1.82	-261.5%*	82.5%*	-41.5%*	58.5%*	56.5%*	i
Cc1cccc(-c2cc3nc(-c4ccccc4)cc(=O)n3[nH]2)c1	i	i	i	i	i	-1.97	x	x	x	x	x	x
COc1cccc(-c2nc(N3CCN(C)CC3)c3ccccc3n2)c1O	-9.91*	i	i	i	i	-0.02	-217.5%*	i	-44.0%*	71.5%*	51.5%*	i
Cc1cccn2c(=O)c3cc(C(=O)NC4CCCC4)c(=N)n(C4CCCC4)c3nc12	-5.19*	i	i	i	i	0.97	-151.0%*	i	-54.5%*	48.0%*	49.0%*	i
CC1C/C(=C/c2cccn2C)C(=O)/C(=C/c2cccn2C)C1 (stereo not drawn)	i	i	78.9*	i	i	-15.8	+	i	440.5%*	i	i	311.0%*
O=C(Nc1cccc2ccccc12)/C(=C/c1ccc([N+](=O)[O-])cc1)NC(=O)c1ccccc1	-6.03*	i	i	i	i	0.13	i	i	i	71.0%*	58.5%*	i
CN1CCN(c2ccc(NC(=O)c3cc4ccccc4o3)cc2)CC1	-5.17*	i	i	i	i	-0.39	i	i	i	48.5%*	41.0%*	i
C=CCn1c(SCCN2CCCC2)nc2c([nH]c3ccccc32)c1=O	-8.6*	i	i	17*	i	0.08	i	i	-17.5%*	65.5%*	53.0%*	i
c1csc(C2Nc3ccccc3-c3nc4ccccc4n32)c1 (stereo not drawn)	-6.64*	i	i	i	i	-4.48*	x	x	x	x	i	i	TRPC4 sel inh 2=i;TRPC4 spec=9.1%*;HEK293 MPD ctr 2-1=i;HEK293 MPD ctr-1=2.3%*
CNCc1c(OCc2ccccc2)ccc2ccccc12	-7.05*	-6*	i	i	i	-0.25	x	x	x	x	i	x	TRPC4 sel inh 2=44.5%*;TRPC4 spec=28.6%*;HEK293 MPD ctr 2-1=i;HEK293 MPD ctr-1=12.5%*
O=C(C1=C(O)C(=O)N(c2ccccc2)C1c1ccc([N+](=O)[O-])cc1)c1cccs1 (stereo not drawn)	i	i	i	i	i	-0.77	x	x	x	x	x	x
CCOC(=O)c1cc2[nH]c3ccccc3c2[n+](-c2ccc([N+](=O)[O-])cc2)c1N	i	i	i	i	i	0.07	x	x	x	x	x	x
Cc1ccc(N2C(=O)CSC23C(=O)Nc2ccccc23)cc1 (stereo not drawn)	i	i	i	i	i	1.8	x	x	x	x	x	x
COc1ccc2c(c1)c(C(=O)CN1CCN(c3ccccc3)CC1)c(C)n2C	i	i	i	i	i	-0.32	x	x	x	x	x	x
Cc1ccccc1Nc1c(-c2ccncc2)nc2ccc(Br)cn12	-7.02*	i	i	i	i	1.02	-131.0%*	i	-39.0%*	93.5%*	63.5%*	i
CC(C)Cn1c(=O)c2ccccc2n2c(CCC(=O)NCC3CCCO3)nnc12 (stereo not drawn)	i	i	i	i	i	-0.12	x	x	x	x	x	x

Screens: PubChem, Johns Hopkins Ion Channel Center
